Data: ChEMBL document CHEMBL4052819 (2017)
In brackets after ≈: the same amount, converted by molar mass. Activity calls are given as the source filed them. The calls are words filed in the database; no cut-off is given here. Non-standard residues stand in square brackets, D forms with d. Residues, ends and D or L forms follow the SMILES beside them. Cha = N[C@@H](CC1CCCCC1)C(=O)O; Dab = NCC[C@H](N)C(=O)O

Experiments:
Escherichia coli [1] = experiment: Antibacterial activity against Escherichia coli ATCC 25922 after 18 to 20 hrs by broth microdilution method; assay type: functional
Summary of the method: (§1)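 Broth microdilution in tryptic soy broth: 2-fold dilutions mixed 1:1 with ~1.5 × 10^5 CFU/mL inoculum, final 0.5–32 μg/mL; 37 °C, 18–20 h. MIC taken as lowest concentration giving no visible growth. At least three independent experiments, one replicate each.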

Pseudomonas aeruginosa [2] = experiment: Antibacterial activity against Pseudomonas aeruginosa ATCC 27853 after 18 to 20 hrs by broth microdilution method; assay type: functional; summary of the method: as §1
Escherichia coli [3] = experiment: Bactericidal activity against Escherichia coli ATCC 25922; assay type: functional; conditions: read-out: MBC99.9
Summary of the method: (§2)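 MBC from MIC plates at end point: 50 μL from each well with no visible growth plated on tryptic soy agar and counted. MBC taken as lowest concentration giving ≥99.9% fall in viable count relative to initial inoculum. Three independent experiments, one replicate each.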

Klebsiella pneumoniae [4] = experiment: Bactericidal activity against Klebsiella pneumoniae ATCC 13883; assay type: functional; conditions: read-out: MBC99.9; summary of the method: as §2
Pseudomonas aeruginosa [5] = experiment: Bactericidal activity against Pseudomonas aeruginosa ATCC 27853; assay type: functional; conditions: read-out: MBC99.9; summary of the method: as §2
Pseudomonas aeruginosa [6] = experiment: Bactericidal activity against Pseudomonas aeruginosa ATCC 27853 at 8 ug/ml after 2 hrs by time-kill assay relative to control; assay type: functional
Summary of the method: (§3)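 Time-kill at 8, 16 and 32 μg/mL; survivors counted on tryptic soy agar at 0, 2, 4, 6 and 24 h. Three independent experiments, one replicate each.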

Staphylococcus aureus [7] = experiment: Bactericidal activity against Staphylococcus aureus ATCC 29213 at 16 ug/ml after 4 hrs by time-kill assay relative to control; assay type: functional; summary of the method: as §3
Staphylococcus aureus [8] = experiment: Bactericidal activity against Staphylococcus aureus ATCC 29213 at 8 ug/ml after 24 hrs by time-kill assay; assay type: functional; summary of the method: as §3
Escherichia coli [9] = experiment: Antibacterial activity against Escherichia coli ATCC 25922 after 18 to 20 hrs in presence of 95% serum by broth microdilution method; assay type: functional
Summary of the method: (§4)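 Same microdilution with human serum as medium: compound 2-fold diluted in 100% serum, mixed 1:1 with 90% serum holding ~1.5 × 10^5 CFU/mL, giving 95% serum and final 0.5–64 μg/mL. MIC read as no visible growth after incubation as for the broth test.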

Staphylococcus aureus [10] = experiment: Antibacterial activity against Staphylococcus aureus ATCC 29213 after 18 to 20 hrs in presence of 95% serum by broth microdilution method; assay type: functional; summary of the method: as §4
Escherichia coli [11] = experiment: Antibacterial activity against Escherichia coli ATCC 25922 in presence of 100% serum after 6 hrs by broth microdilution method; assay type: functional; conditions: ATCC 25922, 6 h
Summary of the method: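 Serum stability: compound added to 100% human serum at final 64 μg/mL, held at 37 °C, sampled at 0, 6, 12 and 24 h. […] Residual activity compared with untreated control.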

Acinetobacter baumannii = experiment: Antibacterial activity against carbapenem-resistant Acinetobacter baumannii clinical isolate expressing beta-lactamase OXA-23, 24/40 after 18 to 20 hrs by broth microdilution method; assay type: functional
Summary of the method: (§5)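 Broth microdilution in tryptic soy broth: 2-fold dilutions mixed 1:1 with ~1.5 × 10^5 CFU/mL bacterial suspension in TSB, final 0.5–32 μg/mL, 37 °C for 18–20 h. MIC = lowest concentration with no visible growth. At least three independent experiments, one replicate each.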

Klebsiella pneumoniae [12] = experiment: Antibacterial activity against carbapenem-resistant Klebsiella pneumoniae clinical isolate expressing beta-lactamase NDM, OXA-181 after 18 to 20 hrs by broth microdilution method; assay type: functional; summary of the method: as §5
Escherichia coli [13] = experiment: Antibacterial activity against polymyxin-resistant Escherichia coli UAMS-ECPR1 after 18 to 20 hrs by broth microdilution method; assay type: functional; summary of the method: as §5
Staphylococcus aureus [14] = experiment: Antibiofilm activity against methicillin-resistant Staphylococcus aureus LAC established catheter-associated biofilm model at 20 times MIC after 72 hrs relative to control; assay type: functional
Staphylococcus aureus [15] = experiment: Antibacterial activity against methicillin-resistant Staphylococcus aureus LAC; assay type: functional
Staphylococcus aureus [16] = experiment: Induction of cytoplasmic membrane depolarization in Staphylococcus aureus ATCC 29213 at >= 16 ug/ml by DiSC3(5) probe-based fluorescence assay; assay type: functional
Summary of the method: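 S. aureus ATCC 29213 grown in TSB at 37 °C with shaking (200 rpm) for ~5 h after 1/100 dilution of an overnight culture. Cells washed twice in 5 mM HEPES (pH 7.2) with 5 mM glucose and resuspended in the same buffer. Loaded with 0.5 μM DiSC3(5) for 15 min at room temperature, then 100 mM KCl added. Compound given at 8–64 μg/mL final. Fluorescence read at ex 622/em 670 nm. Three independent experiments, ANOVA with Tukey HSD.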

Klebsiella pneumoniae [17] = experiment: Antibacterial activity against polymyxin-resistant Klebsiella pneumoniae AR 0109 after 18 to 20 hrs by broth microdilution method

## CC(C)C[C@H](NC(=O)[C@@H](Cc1ccccc1)NC(=O)[C@H](CCN)NC(=O)[C@H](Cc1ccccc1)NC(=O)[C@H](CCN)NC(=O)[C@@H](N)CC1CCCCC1)C(=O)N[C@@H](CCN)C(=O)N[C@H](CC(C)C)C(=O)N[C@@H](Cc1ccccc1)C(=O)N[C@@H](CO)C(N)=O (H-[Cha][Dab]F[Dab][dF]L[Dab][dL]FS-NH2)
Escherichia coli [1]
  MIC: 0.5 to 1 µg/mL (≈ 0.408 to 0.816 µM)
Pseudomonas aeruginosa [2]
  MIC: 0.5 to 1 µg/mL (≈ 0.408 to 0.816 µM)
Escherichia coli [3]
  MBC: 8 to 16 µg/mL (≈ 6.53 to 13.1 µM)
Klebsiella pneumoniae [4]
  MBC: 4 µg/mL (≈ 3.26 µM)
Pseudomonas aeruginosa [5]
  MBC: 2 to 4 µg/mL (≈ 1.63 to 3.26 µM)
Pseudomonas aeruginosa [6]
  Activity: 2.2 deltalog10CFU/ml
Staphylococcus aureus [7]
  Activity: 3.1 deltalog10CFU/ml
Staphylococcus aureus [8]
  Activity: inactive
Escherichia coli [9]
  MIC: 8 µg/mL
Staphylococcus aureus [10]
  MIC: 32 µg/mL
Escherichia coli [11]
  MIC: 4 to 8 µg/mL
Acinetobacter baumannii
  MIC: 0.5 µg/mL (≈ 0.408 µM)
Klebsiella pneumoniae [12]
  MIC: 0.5 to 2 µg/mL (≈ 0.408 to 1.63 µM)
Escherichia coli [13]
  MIC: < 0.5 µg/mL
Staphylococcus aureus [14]
  Activity: 5 deltalog10CFU/ml
Staphylococcus aureus [15]
  MIC: 8 µg/mL (≈ 6.53 µM)
Staphylococcus aureus [16]
  Activity: Active
Klebsiella pneumoniae [17]
  MIC: 4 to 8 µg/mL (≈ 3.26 to 6.53 µM)
